The text below walks through data of the RNAGym collection of RNA variant scans (doi:10.1002/anie.201605470).

B1: Osa-1-4 twister ribozyme (parent)
chain: CCGCCUAACACUGCCAAUGCCGGUCCCAAGCCCGGAUAAAAGUGGAGGGGGCGG

Variants of B1 are the subject of the data set. Nature of the data set: self-cleavage, relative activity (ratio to wild type); higher = more cleavage; co-transcriptional. An outline of the steps: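 The 48 positions downstream of the cleavage site in a 54-nucleotide Oryza sativa twister ribozyme template were synthesised at 97 % wild-type base and 1 % of each other base. The template was transcribed in vitro at 37 °C for 2 h, with self-cleavage allowed during transcription. Reads with or without upstream sequence after deep sequencing marked cleavage status, and relative activity is fraction cleaved normalised to wild type.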
With CCGCCUAACACUGCCAAUGUCGGUACCAAGCCCGGAUAAAAGUGGAGGGGGCGG [C20U C25A], the self-cleavage is 0.17. In the case of CCGCCUAACACUGCCAAUGUCGGUGCCAAGCCCGGAUAAAAGUGGAGGGGGCGG [C20U C25G], the self-cleavage was found to be 0.15. Take CCGCCUAACACUGCCAAUGUCGGUUCCAAGCCCGGAUAAAAGUGGAGGGGGCGG [C20U C25U]: the self-cleavage is 0.9.

Consider CCGCCUAACACUGCCAAUGGCGGUCCCAAGCCCGGAGAAAAGUGGAGGGGGCGG [C20G U37G], for which the self-cleavage was determined as 0.19. As to CCGCCUAACACUGCCAAUGGCGGUCCCAAGCCCGGACAAAAGUGGAGGGGGCGG [C20G U37C], the self-cleavage is 0.19.

As to CCGCCUAACACUGCCAAUGGCGGUCCCAAGCCCGGAAAAAAGUGGAGGGGGCGG [C20G U37A], the self-cleavage worked out at 0.2. Next, CCGCCUAACACUACCAAUGGCGGUCCCAAGCCCGGAUAAAAGUGGAGGGGGCGG [C20G G13A]: 0.03; CCGCCUAACACUUCCAAUGGCGGUCCCAAGCCCGGAUAAAAGUGGAGGGGGCGG [C20G G13U]: 0.01.

Turning to CCGCCUAACACUCCCAAUGGCGGUCCCAAGCCCGGAUAAAAGUGGAGGGGGCGG [C20G G13C], the self-cleavage stood at 0.02. Regarding CCGCCUAACACUGCCAAUGUCGGUCCCAAGCCCGGAUAAAAGUGGAGGGGGCGG [C20U], the self-cleavage came to 0.97. CCGCCUAACACUGCCAAUUGCGGUCCCAAGCCCGGAUAAAAGUGGAGGGGGCGG [C20G G19U]: the self-cleavage was 0.37. Take CCGCCUAACACUGCCAAUCGCGGUCCCAAGCCCGGAUAAAAGUGGAGGGGGCGG [C20G G19C]: the self-cleavage came to 0.17. The value for CCGCCUAACACUGCCAAUAGCGGUCCCAAGCCCGGAUAAAAGUGGAGGGGGCGG [C20G G19A] was 0.41; that for CCGCCUAACACUGCCAAUGGCGGUCCCAAGCCCGGAUAAAAGUGGAGGGGCCGG [C20G G51C] was 0.03.

As for CCGCCUAACACUGCCAAUGGCGGUCCCAAGCCCGGAUAAAAGUGGAGGGGUCGG [C20G G51U], the self-cleavage was determined as 0.06. The value for CCGCCUAACACUGCCAAUGGCGGUCCCAAGCCCGGAUAAAAGUGGAGGGGACGG [C20G G51A] was 0.09.

With CCGCCUAACACUGCCAAUGGCGGUCCCAAGCCCCGAUAAAAGUGGAGGGGGCGG [C20G G34C], the self-cleavage was 0.08. The value for CCGCCUAACACUGCCAAUGGCGGUCCCAAGCCCUGAUAAAAGUGGAGGGGGCGG [C20G G34U] was 0.06; that for CCGCCUAACACUGCCAAUGGCGGUCCCAAGCCCAGAUAAAAGUGGAGGGGGCGG [C20G G34A] was 0.08; that for CCGCCUAAUACUGCCAAUGUCGGUCCCAAGCCCGGAUAAAAGUGGAGGGGGCGG [C20U C9U] was 0.68. In the case of CCGCCUAAAACUGCCAAUGUCGGUCCCAAGCCCGGAUAAAAGUGGAGGGGGCGG [C20U C9A], the self-cleavage was 0.38. The value for CCGCCUAAGACUGCCAAUGUCGGUCCCAAGCCCGGAUAAAAGUGGAGGGGGCGG [C20U C9G] was 0.73. Next, CCGCCUAACACUGCCAAUGGCGGUCCCAAGCCCGGAUAAAACUGGAGGGGGCGG [C20G G42C]: 0.04; CCGCCUAACACUGCCAAUGGCGGUCCCAAGCCCGGAUAAAAUUGGAGGGGGCGG [C20G G42U]: 0.02. The value for CCGCCUAACACUGCCAAUGGCGGUCCCAAGCCCGGAUAAAAAUGGAGGGGGCGG [C20G G42A] was 0.07; that for CCGCCUAACACUGCCAAUGGCGGUCCCAAGCCCGGAUAAAAGUGGAGGGGGCGU [C20G G54U] was 0.12.

Take CCGCCUAACACUGCCAAUGGCGGUCCCAAGCCCGGAUAAAAGUGGAGGGGGCGA [C20G G54A]: the self-cleavage was determined as 0.06. For the variant CCGCCUAACACUGCCAAUGGCGGUCCCAAGCCCGGAUAAAAGUGGAGGGGGCGC [C20G G54C], the self-cleavage turned out to be 0.07. Next, CCGCCUAACACUGCCAAUGGCGGUCCCAAGCCCGGAUAAAAGUAGAGGGGGCGG [C20G G44A]: 0.08; CCGCCUAACACUGCCAAUGGCGGUCCCAAGCCCGGAUAAAAGUCGAGGGGGCGG [C20G G44C]: 0.06; CCGCCUAACACUGCCAAUGGCGGUCCCAAGCCCGGAUAAAAGUUGAGGGGGCGG [C20G G44U]: 0.07. For CCGCCUAACACUGCCAAUGGCGGUCCCAAGCCCGGAUAAAAGUGGAGUGGGCGG [C20G G48U], the self-cleavage came out at 0.03. The value for CCGCCUAACACUGCCAAUGGCGGUCCCAAGCCCGGAUAAAAGUGGAGCGGGCGG [C20G G48C] was 0.04. Consider CCGCCUAACACUGCCAAUGGCGGUCCCAAGCCCGGAUAAAAGUGGAGAGGGCGG [C20G G48A], for which the self-cleavage came out at 0.03. The value for CCGCCUAACACUGCCAAUGGCGGUCCCAAGCCCGGAUAAAAGUGGAGGGGGUGG [C20G C52U] was 0.17; that for CCGCCUAACACUGCCAAUGGCGGUCCCAAGCCCGGAUAAAAGUGGACGGGGCGG [C20G G47C] was 0.04. Consider CCGCCUAACACUGCCAAUGGCGGUCCCAAGCCCGGAUAAAAGUGGAAGGGGCGG [C20G G47A], for which the self-cleavage came out at 0.05. The value for CCGCCUAACACUGCCAAUGGCGGUCCCAAGCCCGGAUAAAAGUGGAUGGGGCGG [C20G G47U] was 0.03; that for CCGCCUAACACUGCCAAUGUCGGUCCCAAGCGCGGAUAAAAGUGGAGGGGGCGG [C20U C32G] was 0.13; that for CCGCCUAACACUGCCAAUGUCGGUCCCAAGCACGGAUAAAAGUGGAGGGGGCGG [C20U C32A] was 0.08. The value for CCGCCUAACACUGCCAAUGUCGGUCCCAAGCUCGGAUAAAAGUGGAGGGGGCGG [C20U C32U] was 0.15.

As to CCGCCUAACACUGCCAAUGGCCGUCCCAAGCCCGGAUAAAAGUGGAGGGGGCGG [C20G G22C], the self-cleavage came out at 0.05. Turning to CCGCCUAACACUGCCAAUGGCUGUCCCAAGCCCGGAUAAAAGUGGAGGGGGCGG [C20G G22U], the self-cleavage came out at 0.09. As for CCGCCUAACACUGCCAAUGGCAGUCCCAAGCCCGGAUAAAAGUGGAGGGGGCGG [C20G G22A], the self-cleavage amounted to 0.08. The value for CCGCCUAACACUACCAAUGUCGGUCCCAAGCCCGGAUAAAAGUGGAGGGGGCGG [C20U G13A] was 0.15; that for CCGCCUAACACUCCCAAUGUCGGUCCCAAGCCCGGAUAAAAGUGGAGGGGGCGG [C20U G13C] was 0.02; that for CCGCCUAACACUGCCAAUGGCGGUCCCAAGCCCGAAUAAAAGUGGAGGGGGCGG [C20G G35A] was 0.27.

In the case of CCGCCUAACACUGCCAAUGGCGGUCCCAAGCCCGUAUAAAAGUGGAGGGGGCGG [C20G G35U], the self-cleavage was 0.27.
